Measured values taken from ChEMBL document CHEMBL4043244, “Diverse amide analogs of sulindac for cancer treatment and prevention” (Bioorg Med Chem Lett, 2017).

Tests used:
[1] = tested on: HT-29; experiment: Growth inhibition of human HT-29 cells after 72 hrs by CellTiter-Glo reagent based assay; format: functional; settings: HT-29, 72 h
In short: (§1)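 Cancer cell lines (PC3 prostate, HT29 colorectal carcinoma, MDA-MB-231 breast) were screened by quantitative high-throughput screening in whole cells, and CC50 values were derived.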

[2] = tested on: PC-3; experiment: Growth inhibition of human PC3 cells after 72 hrs by CellTiter-Glo reagent based assay; format: functional; settings: PC-3, 72 h; in short: as §1
[3] = tested on: MDA-MB-231; experiment: Growth inhibition of human MDA-MB-231 cells after 72 hrs by CellTiter-Glo reagent based assay; format: functional; settings: MDA-MB-231, 72 h; in short: as §1
[4] = Growth inhibition of mouse CPC300 cells after 72 hrs by CellTiter-Glo reagent based assay; format: functional, cell-based
[5] = Growth inhibition of human NALM16 cells after 72 hrs by CellTiter-Glo reagent based assay; format: functional, cell-based
[6] = tested on: Raji; experiment: Growth inhibition of human Raji cells after 72 hrs by CellTiter-Glo reagent based assay; format: functional, cell-based
[7] = tested on: Jurkat E6.1; experiment: Growth inhibition of human Jurkat E6-1 cells after 72 hrs by CellTiter-Glo reagent based assay; format: functional, cell-based
[8] = tested on: REH; experiment: Growth inhibition of human REH cells after 72 hrs by CellTiter-Glo reagent based assay; format: functional, cell-based
[9] = tested on: 697; experiment: Growth inhibition of human 697 cells after 72 hrs by CellTiter-Glo reagent based assay; format: functional, cell-based
[10] = tested on: BJ; experiment: Growth inhibition of human BJ cells after 72 hrs by CellTiter-Glo reagent based assay; format: cell-based
In short: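 Normal human foreskin fibroblast (BJ) counter-screen for cytotoxicity, with drug tested at 10 μM.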

[11] = Homo sapiens, NALM16, 72 h, read-out: EC50
[12] = Mus musculus, CPC300, 72 h, read-out: EC50
[13] = Homo sapiens, Raji, 72 h, read-out: EC50
[14] = Homo sapiens, REH, 72 h, read-out: EC50
[15] = Homo sapiens, 697, 72 h, read-out: EC50

SMILES	CC50 [1] [µM]	CC50 [2] [µM]	CC50 [3] [µM]	EC50 [10] [µM]	also measured
CC1=C(CC(=O)N(C)CCN(C)C)c2cc(F)ccc2/C1=C\c1nc2ccccc2s1	2.02	5.88	3.8	> 7.57	EC50 ([4]; cpc300): Not Active; EC50 [5, 11]: 0.3 µM; EC50 ([6]; raji): Not Active; EC50 ([7]; jurkat e6.1): Not Active; EC50 ([8]; reh): Not Active; EC50 [9]; 697: Not Active
CSc1ccc(/C=C2/C(C)=C(CC(=O)NCCN(C)C)c3cc(F)ccc32)cc1	0.65	3.12	2.67	> 7.57	EC50 ([4]; cpc300): Not Active; EC50 ([5]; nalm16): Not Active; EC50 ([6]; raji): Not Active; EC50 ([7]; jurkat e6.1): Not Active; EC50 ([8]; reh): Not Active; EC50 [9]; 697: Not Active
CC1=C(CC(=O)NCc2ccccc2)c2cc(F)ccc2/C1=C\c1ccc([S+](C)[O-])cc1 (centres undefined)	0.5	2.64	0.78	> 7.57	EC50 [4, 12]: 120 µM; EC50 [5, 11]: 1.3 µM; EC50 [6, 13]: 2.6 µM; EC50 ([7]; Homo sapiens, Jurkat E6.1, 72 h, read-out: EC50): 1.3 µM; EC50 [8, 14]: 3.3 µM; EC50 [9, 15]: 4.1 µM
CSc1ccc(/C=C2/C(C)=C(CC(=O)N3CCN(CCN(C)C)CC3)c3cc(F)ccc32)cc1	2.17	6.23	4.05	> 7.57	EC50 [4, 12]: 27 µM; EC50 [5, 11]: 1.9 µM; EC50 ([6]; raji): Not Active; EC50 ([7]; jurkat e6.1): Not Active; EC50 ([8]; reh): Not Active; EC50 [9]; 697: Not Active
COc1cc(/C=C2/C(C)=C(CC(=O)N(C)CCN(C)C(=O)[C@@H](N)C(C)C)c3cc(F)ccc32)cc(OC)c1OC	10.7	17.7	18.8	> 7.57	EC50 ([4]; cpc300): Not Active; EC50 ([5]; nalm16): Not Active; EC50 ([6]; raji): Not Active; EC50 ([7]; jurkat e6.1): Not Active; EC50 [9, 15]: 0.96 µM
CC1=C(CC(=O)NCCCN(C)C)c2cc(F)ccc2/C1=C\c1nc2ccccc2s1	1.05	3.25	1.93	> 7.57	EC50 [4, 12]: 65 µM; EC50 [5, 11]: 0.35 µM; EC50 ([6]; raji): Not Active; EC50 ([7]; jurkat e6.1): Not Active; EC50 ([8]; reh): Not Active; EC50 [9]; 697: Not Active
CC1=C(CC(=O)NCCN2CCCC2)c2cc(F)ccc2/C1=C\c1nc2ccccc2s1	1.21	4.94	3.56	> 7.57	EC50 ([4]; cpc300): Not Active; EC50 ([5]; nalm16): Not Active; EC50 [6, 13]: 47 µM; EC50 ([7]; jurkat e6.1): Not Active; EC50 [8, 14]: 18 µM; EC50 [9]; 697: Not Active
CCN(CC)CCCNC(=O)CC1=C(C)/C(=C/c2ccc(SC)cc2)c2ccc(F)cc21	1.53	4.33	3.19	> 7.57	EC50 ([4]; cpc300): Not Active; EC50 [6, 13]: 21 µM; EC50 ([7]; jurkat e6.1): Not Active; EC50 ([8]; reh): Not Active; EC50 [9]; 697: Not Active
CC1=C(CC(=O)N2CCN(c3ccncc3)CC2)c2cc(F)ccc2/C1=C\c1nc2ccccc2s1	5.25	12.3	7.71	> 7.57	EC50 [4, 12]: 72 µM; EC50 ([5]; nalm16): Not Active; EC50 ([6]; raji): Not Active; EC50 ([7]; jurkat e6.1): Not Active; EC50 ([8]; reh): Not Active; EC50 [9]; 697: Not Active
CSc1ccc(/C=C2/C(C)=C(CC(=O)N3CCN(CCCN(C)C)CC3)c3cc(F)ccc32)cc1	1.69	4.28	3.77	> 7.57	EC50 ([4]; cpc300): Not Active; EC50 [6, 13]: 76 µM; EC50 ([7]; jurkat e6.1): Not Active; EC50 ([8]; reh): Not Active; EC50 [9]; 697: Not Active
CSc1ccc(/C=C2/C(C)=C(CC(=O)N3CCC[C@H]3CN3CCCC3)c3cc(F)ccc32)cc1	1.55	5.1	4.16	> 7.57	EC50 ([4]; cpc300): Not Active; EC50 [6, 13]: 76 µM; EC50 ([7]; jurkat e6.1): Not Active; EC50 ([8]; reh): Not Active; EC50 [9]; 697: Not Active
CSc1ccc(/C=C2/C(C)=C(CC(=O)N3CCCN(C)CC3)c3cc(F)ccc32)cc1	2.94	7.35	7.21	> 7.57	EC50 ([4]; cpc300): Not Active; EC50 [5, 11]: 0.49 µM; EC50 ([7]; jurkat e6.1): Not Active; EC50 ([8]; reh): Not Active; EC50 [9]; 697: Not Active
CC1=C(CC(=O)NCc2ccccc2)c2cc(F)ccc2/C1=C\c1ccncc1 [CP-461 FREE BASE]	2.14	5.71	3.68	–	–
CC1=C(CC(=O)N(C)CCN(C)S(=O)(=O)c2ccc(C)cc2)c2cc(F)ccc2/C1=C\c1ccc([S+](C)[O-])cc1 (centres undefined)	6.18	11	17.8	–	–
CCN(CC)CCN(C)C(=O)CC1=C(C)/C(=C/c2ccc(SC)cc2)c2ccc(F)cc21	1.49	5.65	3.77	–	–
CSc1ccc(/C=C2/C(C)=C(CC(=O)NCCCN(C)C)c3cc(F)ccc32)cc1	2.46	6.99	5.18	–	–
CSc1ccc(/C=C2/C(C)=C(CC(=O)N(C)CCN(C)C(=O)[C@@H](N)C(C)C)c3cc(F)ccc32)cc1	3.72	7.08	7.33	–	–
CSc1ccc(/C=C2/C(C)=C(CC(=O)N(C)CCCN(C)C)c3cc(F)ccc32)cc1	2.18	6.98	5.41	–	–
CC1=C(CC(=O)NCc2ccco2)c2cc(F)ccc2/C1=C\c1nc2ccccc2s1	5.48	26.4	6.7	–	–
CSc1ccc(/C=C2/C(C)=C(CC(=O)NCCC3CCCN3C)c3cc(F)ccc32)cc1 (centres undefined)	1.41	4.33	3.75	–	–

SMILES	CC50 [1] [µM]	CC50 [2] [µM]	CC50 [3] [µM]	EC50 [10] [µM]	also measured
CC1=C(CC(=O)N(C)CCN(C)S(=O)(=O)c2ccccc2)c2cc(F)ccc2/C1=C\c1ccc([S+](C)[O-])cc1 (centres undefined)	6.09	8.2	12.2	–	–
CC1=C(CC(=O)NCCN(C)C)c2cc(F)ccc2/C1=C\c1nc2ccccc2s1	1.57	4.88	3.63	–	–
CCN(CC)CCCNC(=O)CC1=C(C)/C(=C/c2ccc([S+](C)[O-])cc2)c2ccc(F)cc21 (centres undefined)	27.1	> 50	> 50	–	–
CSc1ccc(/C=C2/C(C)=C(CC(=O)N(C)CCN(C)S(=O)(=O)c3cccc4c(N(C)C)cccc34)c3cc(F)ccc32)cc1	> 50	> 50	> 50	–	–
COC(=O)[C@H](Cc1cnc[nH]1)NC(=O)CC1=C(C)/C(=C/c2ccc(SC)cc2)c2ccc(F)cc21	23	> 50	> 50	–	–
CC1=C(CC(=O)N2CCC(N3CCCCC3)CC2)c2cc(F)ccc2/C1=C\c1ccc([S+](C)[O-])cc1 (centres undefined)	> 50	> 50	> 50	–	–
CNCCCN(C)C(=O)CC1=C(C)/C(=C/c2ccc(SC)cc2)c2ccc(F)cc21	2.9	7.65	7.66	–	–
CC1=C(CC(=O)NCCC(C)C)c2cc(F)ccc2/C1=C\c1nc2ccccc2s1	> 50	> 50	24.2	–	–
COc1cc(/C=C2/C(C)=C(CC(=O)NCCN3CCCCC3)c3cc(F)ccc32)cc(OC)c1OC	4.18	9.62	10.4	–	–
CC1=C(CC(=O)N(C)CCN(C)S(C)(=O)=O)c2cc(F)ccc2/C1=C\c1ccc([S+](C)[O-])cc1 (centres undefined)	12.4	42.6	12.5	–	–
CCN(CC)CCNC(=O)CC1=C(C)/C(=C/c2ccc(SC)cc2)c2ccc(F)cc21	1.54	5.45	4.2	–	–
CSc1ccc(/C=C2/C(C)=C(CC(=O)Nc3ccc(N(C)C)cc3)c3cc(F)ccc32)cc1	> 50	> 50	30.6	–	–
CNCCN(C)C(=O)CC1=C(C)/C(=C/c2ccc([S+](C)[O-])cc2)c2ccc(F)cc21 (centres undefined)	34.5	> 50	> 50	–	–
CCN1CCC[C@H]1CNC(=O)CC1=C(C)/C(=C/c2ccc(SC)cc2)c2ccc(F)cc21	1.16	4.64	3.72	–	–
CSc1ccc(/C=C2/C(C)=C(CC(=O)NCc3ccccc3)c3cc(F)ccc32)cc1	1.52	16.4	3.61	–	–
CC1=C(CC(=O)NCc2ccccc2)c2cc(F)ccc2/C1=C\c1nc2ccccc2s1	23.6	> 50	19.6	–	–
COc1cc(/C=C2/C(C)=C(CC(=O)NCCC(C)C)c3cc(F)ccc32)cc(OC)c1OC	5.24	8.2	8.73	–	–
CCN(CC)CCN(CC)C(=O)CC1=C(C)/C(=C/c2ccc(SC)cc2)c2ccc(F)cc21	1.83	6.21	5.22	–	–
CCN(CC)CCN(C)C(=O)CC1=C(C)/C(=C/c2ccc([S+](C)[O-])cc2)c2ccc(F)cc21 (centres undefined)	24	> 50	> 50	–	–
CC1=C(CC(=O)NCCCN(C)C)c2cc(F)ccc2/C1=C\c1ccc([S+](C)[O-])cc1 (centres undefined)	33.3	> 50	> 50	–	–
